{"source": "ChEMBL document CHEMBL4190287", "about": "“Identification of Antiangiogenic Potential and Cellular Mechanisms of Napyradiomycin A1 Isolated from the Marine-Derived Streptomyces sp. YP127” (J Nat Prod, 2017)", "key": {"[1]": {"test_system": "HUVEC", "assay": "Downregulation of PECAM1 mRNA level in HUVEC at 20 uM after 24 hrs by qRT-PCR method relative to control", "type": "functional, Homo sapiens"}, "[2]": {"test_system": "HUVEC", "assay": "Antiproliferative activity against HUVEC assessed as inhibition of Ki67 expression at 20 uM after 24 hrs by immunofluorescent microscopic analysis", "type": "functional, cell-based", "details": "Homo sapiens", "summary_of_the_method": "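HUVECs seeded 4 × 10^4 per well on gelatin, treated 24 h; fixed 4% paraformaldehyde 10 min, permeabilized 0.1% Triton X-100 10 min, blocked 10% normal horse serum 1 h RT, anti-Ki-67 1 h, Cy3 secondary, DAPI nuclear stain; fluorescence microscopy.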"}, "[3]": {"test_system": "HUVEC", "assay": "Induction of cellular permeability in HUVEC at 20 uM by Transwell assay", "type": "functional, cell-based", "details": "Homo sapiens, TDE = time-dependent effect", "summary_of_the_method": "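HUVECs (5 × 10^5 cells/well) grown 48 h on gelatin-coated Transwell inserts, then exposed to compound a further 48 h; 1 mg/mL FITC-dextran added to upper chamber and fluorescence transferred to lower chamber read on plate reader.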"}, "[4]": {"test_system": "HUVEC", "assay": "Downregulation of VE-cadherin mRNA level in HUVEC at 20 uM after 24 hrs by qRT-PCR method relative to control", "type": "functional, Homo sapiens", "summary_of_the_method": "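Total RNA from compound- or DMSO-treated HUVECs (24 h) extracted, cDNA made, VE-cadherin mRNA quantified by real-time PCR relative to control.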"}, "[5]": {"test_system": "HUVEC", "assay": "Downregulation of PECAM1 mRNA level in HUVEC at 20 uM after 48 hrs by qRT-PCR method relative to control", "type": "functional, Homo sapiens"}, "[6]": {"assay": "Antiproliferative activity against human BJ6 cells at 0.2 to 20 uM after 72 hrs by IncuCyte live imaging"}, "[7]": {"test_system": "HUVEC", "assay": "Antimigratory activity against VEGF-stimulated HUVEC at 20 uM after 24 hrs by scratch wound-healing assay", "type": "functional, cell-based", "details": "Homo sapiens", "summary_of_the_method": "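HUVECs plated at 1 × 10^5 cells/well, grown overnight, wounded with pin device, washed twice with PBS; medium with 10 ng/mL VEGF plus compound or DMSO added. Live-cell images every 3 h for 24 h; wound confluence (cell density in wound area, %) computed by imaging algorithm.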"}, "[8]": {"test_system": "HUVEC", "assay": "Antiangiogenic activity in HUVEC assessed as inhibition of VEGF-induced tube formation after 24 hrs by calcein-AM dye based fluorescence assay", "type": "functional, cell-based", "details": "Homo sapiens", "summary_of_the_method": "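HUVECs (passage 6–8) seeded at 6 × 10^4 cells on growth-factor-reduced Matrigel, incubated 24 h with compound at various concentrations plus 10 ng/mL recombinant human VEGF; stained 2 μg/mL Calcein AM 20 min, 37 °C, imaged. Tubes with three branch points counted; three independent experiments, mean tube numbers; IC50 from concentration–response.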"}, "[9]": {"test_system": "HUVEC", "assay": "Downregulation of VE-cadherin expression in HUVEC at 20 uM by Western blot method", "type": "functional, cell-based", "details": "Homo sapiens, TDE = time-dependent effect", "summary_of_the_method": "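HUVEC lysates in RIPA buffer with protease inhibitors, separated on 4–12% SDS gradient gel, transferred to PVDF, probed with anti-VE-cadherin and anti-GAPDH, HRP secondary, ECL detection.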"}, "[10]": {"test_system": "HUVEC", "assay": "Downregulation of PECAM1 expression in HUVEC at 20 uM after 24 to 48 hrs by Western blot method", "type": "functional, cell-based", "details": "Homo sapiens"}, "[11]": {"test_system": "HUVEC", "assay": "Antiinvasive activity in HUVEC assessed as inhibition of VEGF-induced cell invasion at 20 uM measured every 3 hrs for 24 hrs relative to control", "type": "functional, Homo sapiens", "parameters": "scale not given: the % may be the effect or the level left", "summary_of_the_method": "(§1)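 Wound made in HUVEC monolayer (1 × 10^5 cells/well, grown overnight) with pin wounding device, washed with PBS; growth-factor-reduced basement membrane matrix overlaid on wound, compound-containing medium added. Tip cells at invasive front counted after 24 and 48 h of treatment versus control, live-cell imaging.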"}, "[12]": {"test_system": "HUVEC", "assay": "Downregulation of VE-cadherin mRNA level in HUVEC at 20 uM after 48 hrs by qRT-PCR method relative to control", "type": "functional, Homo sapiens"}, "[13]": {"test_system": "HUVEC", "assay": "Antiinvasive activity in HUVEC assessed as inhibition of VEGF-induced cell invasion at 20 uM measured every 3 hrs for 48 hrs relative to control", "type": "functional, Homo sapiens", "parameters": "scale not given: the % may be the effect or the level left", "summary_of_the_method": "as §1"}, "[14]": {"test_system": "HUVEC", "assay": "Antiproliferative activity against HUVEC after 72 hrs by Celltiter-Glo luminescent cell viability assay", "type": "functional", "details": "Homo sapiens", "summary_of_the_method": "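HUVECs seeded 2.5 × 10^3 per well, treated with compound at different concentrations; confluency imaged every 6 h over 72 h. At 72 h viable cells measured by CellTiter-Glo luminescence; GI50 calculated.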"}, "[15]": {"test_system": "HUVEC", "assay": "Cytotoxicity against HUVEC assessed as cell death at 20 uM after 24 hrs by YOYO-1 Iodide staining based fluorescence assay", "details": "human"}}, "note": "Active and inactive are the calls of the source. The rule behind the calls is not given here."}
{"smiles": "CC(C)=CCC/C(C)=C/C[C@@]12OC(C)(C)[C@H](Cl)C[C@]1(Cl)C(=O)c1c(O)cc(O)cc1C2=O", "values": [{"measurement": "Activity", "setting": "[1]", "value": 53, "unit": "%"}, {"measurement": "inhibition", "setting": "[2]", "value": "Active"}, {"measurement": "Activity", "setting": "[3]", "value": "Tde"}, {"measurement": "Activity", "setting": "[4]", "value": 76, "unit": "%"}, {"measurement": "Activity", "setting": "[5]", "value": 70, "unit": "%"}, {"measurement": "Activity", "setting": "[6]", "value": "Non-Toxic"}, {"measurement": "Activity", "setting": "[7]", "value": "Active"}, {"measurement": "IC50", "setting": "[8]", "value": 10, "unit": "µM"}, {"measurement": "Activity", "setting": "[9]", "value": "Tde"}, {"measurement": "Activity", "setting": "[10]", "value": "inactive"}, {"measurement": "Activity", "setting": "[11]", "value": 43, "unit": "%"}, {"measurement": "Activity", "setting": "[12]", "value": 94, "unit": "%"}, {"measurement": "Activity", "setting": "[13]", "value": 52, "unit": "%"}, {"measurement": "GI50", "setting": "[14]", "value": 27.6, "unit": "µM"}, {"measurement": "Activity", "setting": "[15]", "value": "Non-Toxic"}]}
